Measured values as given in ChEMBL document CHEMBL1144841, “Discovery of a novel indole series of EP1 receptor antagonists by scaffold hopping” (Bioorg Med Chem Lett, 2008).
One block for each compound: values may come before it.

Assays:
[1] = molecular target: T1, Prostaglandin E2 receptor EP1 subtype (Homo sapiens, UniProt P34995); assay: Displacement of [3H]PGE2 from human EP1 receptor expressed in CHOK1 cells; format: cell-based, CHO-K1
T1 sequence (P34995 whole entry): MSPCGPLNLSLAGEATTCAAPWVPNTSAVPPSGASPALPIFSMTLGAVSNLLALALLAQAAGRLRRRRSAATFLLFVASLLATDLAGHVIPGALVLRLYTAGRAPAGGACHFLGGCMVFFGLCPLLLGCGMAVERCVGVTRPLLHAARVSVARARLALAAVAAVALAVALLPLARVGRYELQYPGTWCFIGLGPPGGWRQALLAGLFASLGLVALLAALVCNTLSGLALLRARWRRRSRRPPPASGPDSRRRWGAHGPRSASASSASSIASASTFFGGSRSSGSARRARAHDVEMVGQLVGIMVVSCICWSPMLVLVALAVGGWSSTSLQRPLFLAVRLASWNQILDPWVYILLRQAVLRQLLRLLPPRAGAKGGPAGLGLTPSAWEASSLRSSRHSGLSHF
Method in brief: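 Membranes from CHO-K1 cells stably transfected with human EP1 cDNA were incubated with competing compound and [3H]-PGE2 (3 nM final) for 30 min at 30 °C. Bound radioactivity was counted by liquid scintillation. Values are means of at least three experiments.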

[2] = molecular target: T1, Prostaglandin E2 receptor EP1 subtype; assay: Antagonist activity against human EP1 receptor expressed in CHOK1 cells assessed as inhibition of PGE2-induced intracellular calcium mobilization by FLIPR assay; format: functional, cell-based, CHO-K1
Liver [3] = assay: Metabolic stability assessed as intrinsic clearance in rat liver microsome; format: ADME; conditions: microsomes
Method in brief: (§1)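 Intrinsic clearance was measured in liver microsomes and expressed as mL/min/g liver. Values come from a single experiment.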

Liver [4] = assay: Metabolic stability assessed as intrinsic clearance in human liver microsome; format: ADME; conditions: microsomes; method in brief: as §1
Rattus norvegicus [5] = assay: Inhibition of complete Freund's adjuvant-induced hypersensitivity in orally dosed rat; format: functional; conditions: po
Method in brief: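 Rats with CFA-induced inflammatory hypersensitivity were dosed orally, seven per dose group, with celecoxib 10 mg/kg po as comparator. Readout was taken 1 h after dosing. ED50 was calculated from the dose-response, and significance was reported at p < 0.05, 0.01 and 0.001.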

Rattus norvegicus [6] = assay: Drug level in complete Freund's adjuvant-induced hypersensitivity rat blood at 1 mg/kg, po; format: ADME, organism-based; parameters: dose 1 mg/kg, route oral; conditions: in vivo, read-out: Drug uptake
Method in brief: (§2)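 Blood was sampled from the rats in the CFA hypersensitivity efficacy study, seven per dose group, and analysed by bioanalysis. Rats were dosed orally at 1, 3 and 10 mg/kg.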

Rattus norvegicus [7] = assay: Drug level in complete Freund's adjuvant-induced hypersensitivity rat blood at 3 mg/kg, po; format: ADME, organism-based; parameters: dose 3 mg/kg, route oral; conditions: in vivo, read-out: Drug uptake; method in brief: as §2
Rattus norvegicus [8] = assay: Drug level in complete Freund's adjuvant-induced hypersensitivity rat blood at 10 mg/kg, po; format: ADME, organism-based; parameters: dose 10 mg/kg, route oral; conditions: in vivo, read-out: Drug uptake; method in brief: as §2
[9] = Ratio of drug level in brain to blood in complete Freund's adjuvant-induced hypersensitivity rat; format: ADME, tissue-based
[10] = molecular target: T2, Prostaglandin E2 receptor EP3 subtype (Homo sapiens, UniProt P43115); assay: Antagonist activity against EP3 receptor by FLIPR assay; format: functional
T2 sequence (P43115 whole entry): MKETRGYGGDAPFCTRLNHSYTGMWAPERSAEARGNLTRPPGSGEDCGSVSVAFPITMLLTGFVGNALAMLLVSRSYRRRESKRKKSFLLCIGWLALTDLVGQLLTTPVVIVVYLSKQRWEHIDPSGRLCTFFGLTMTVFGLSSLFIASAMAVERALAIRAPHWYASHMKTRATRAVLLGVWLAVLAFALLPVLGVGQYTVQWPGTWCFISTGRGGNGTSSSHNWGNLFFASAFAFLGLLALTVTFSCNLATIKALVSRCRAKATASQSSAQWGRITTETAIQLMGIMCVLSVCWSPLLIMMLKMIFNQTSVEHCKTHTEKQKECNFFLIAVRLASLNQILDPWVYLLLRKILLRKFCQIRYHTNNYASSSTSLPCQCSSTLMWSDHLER

Thromboxane A2 receptor = molecular target: T3, Thromboxane A2 receptor (Homo sapiens, UniProt P21731); assay: Antagonist activity against TP receptor by FLIPR assay; format: functional
T3 sequence (P21731 whole entry): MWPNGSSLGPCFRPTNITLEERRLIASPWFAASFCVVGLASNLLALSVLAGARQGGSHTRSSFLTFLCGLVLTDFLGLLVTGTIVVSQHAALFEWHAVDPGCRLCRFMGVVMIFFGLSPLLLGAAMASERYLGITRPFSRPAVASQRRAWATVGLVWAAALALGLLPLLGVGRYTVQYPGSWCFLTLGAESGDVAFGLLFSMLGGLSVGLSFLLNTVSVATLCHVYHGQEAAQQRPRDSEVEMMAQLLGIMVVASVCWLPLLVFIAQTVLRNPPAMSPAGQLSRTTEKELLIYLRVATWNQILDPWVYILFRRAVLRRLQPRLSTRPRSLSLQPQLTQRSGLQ

SMILES: CC(C)Cc1cn(-c2cccc(C(=O)[O-])n2)c2cc(Cl)ccc12.[Na+]
IC50 ([1]; read-out: Log IC50 (converted)): 63.1 nM
Ki ([2]; read-out: Log Ki (converted)): 20 nM
CL (Liver [3]): 4.3 mL/min/g
CL (Liver [4]): 3.6 mL/min/g
ED50 (Rattus norvegicus [5]): 2.17 mg/kg
concentration (Rattus norvegicus [6]): 440 nM
concentration (Rattus norvegicus [7]): 1230 nM
concentration (Rattus norvegicus [8]): 6040 nM
Kp [9]: 0.05
Ki [10]: 794 nM

SMILES: CC(C)(C)Cc1cn(-c2nc(C(=O)[O-])cs2)c2cc(Cl)ccc12.[Na+]
IC50 ([1]; read-out: Log IC50 (converted)): 31.6 nM
CL (Liver [3]): 1.9 mL/min/g
CL (Liver [4]): 2.7 mL/min/g

SMILES: CN(C)C(=O)c1cn(-c2nc(C(=O)O)cs2)c2cc(Cl)ccc12
IC50 ([1]; read-out: Log IC50 (converted)): 1000 nM

SMILES: CC(C)Cc1cn(CC(=O)O)c2cc(Cl)ccc12
IC50 ([1]; read-out: Log IC50 (converted)): > 1000 nM

SMILES: CC(C)(C)CCc1cn(-c2nc(C(=O)[O-])cs2)c2cc(Cl)ccc12.[Na+]
IC50 ([1]; read-out: Log IC50 (converted)): 6.31 nM
Ki ([2]; read-out: Log Ki (converted)): 3.98 nM
CL (Liver [3]): 1.3 mL/min/g
CL (Liver [4]): 2.1 mL/min/g
Ki [10]: 398 nM
Ki (Thromboxane A2 receptor): 79.4 nM

SMILES: CCCc1cn(-c2nc(C(=O)[O-])cs2)c2cc(Cl)ccc12.[Na+]
IC50 ([1]; read-out: Log IC50 (converted)): 31.6 nM
CL (Liver [3]): 11 mL/min/g
CL (Liver [4]): 1.3 mL/min/g

SMILES: CN(C)CCc1cn(-c2nc(C(=O)O)cs2)c2cc(Cl)ccc12
IC50 ([1]; read-out: Log IC50 (converted)): > 1000 nM

SMILES: CC(C)Cc1cn(-c2cccc(C(=O)O)c2)c2cc(Cl)ccc12
IC50 ([1]; read-out: Log IC50 (converted)): 631 nM

SMILES: CC(C)Cc1cn(-c2ccccc2C(=O)O)c2cc(Cl)ccc12
IC50 ([1]; read-out: Log IC50 (converted)): > 1000 nM

SMILES: O=C(O)c1csc(-n2cc(CC(F)(F)F)c3ccc(Cl)cc32)n1
IC50 ([1]; read-out: Log IC50 (converted)): 251 nM

SMILES: O=C(O)c1csc(-n2ccc3ccc(Cl)cc32)n1
IC50 ([1]; read-out: Log IC50 (converted)): > 1000 nM

SMILES: CC(C)Cc1cn(-c2ncc(C(=O)O)s2)c2cc(Cl)ccc12
IC50 ([1]; read-out: Log IC50 (converted)): 100 nM

SMILES: CC(C)Cc1cn(-c2nc(C(=O)O)co2)c2cc(Cl)ccc12
IC50 ([1]; read-out: Log IC50 (converted)): 7.94 nM
Ki ([2]; read-out: Log Ki (converted)): 1 nM

SMILES: CC(C)Cc1cn(-c2ccc(C(=O)O)s2)c2cc(Cl)ccc12
IC50 ([1]; read-out: Log IC50 (converted)): 50.1 nM

SMILES: Cc1c(CC(C)C)c2ccc(Cl)cc2n1-c1nc(C(=O)O)cs1
IC50 ([1]; read-out: Log IC50 (converted)): 39.8 nM

SMILES: CC(C)Cc1cn(-c2ccc(C(=O)[O-])o2)c2cc(Cl)ccc12.[Na+]
IC50 ([1]; read-out: Log IC50 (converted)): 25.1 nM
Ki ([2]; read-out: Log Ki (converted)): 1.26 nM
CL (Liver [3]): 35 mL/min/g
CL (Liver [4]): 5.4 mL/min/g
Ki [10]: 501 nM
Ki (Thromboxane A2 receptor): 398 nM

SMILES: O=C(O)c1csc(-n2cc(Cc3ccccc3)c3ccc(Cl)cc32)n1
IC50 ([1]; read-out: Log IC50 (converted)): 158 nM
Ki ([2]; read-out: Log Ki (converted)): 63.1 nM

The next lines start with the values.

IC50 ([1]; read-out: Log IC50 (converted)): 39.8 nM
SMILES: CC(C)Cc1cn(-c2nc(C(=O)O)cs2)c2ccc(Cl)cc12

IC50 ([1]; read-out: Log IC50 (converted)): 3.98 nM
Ki ([2]; read-out: Log Ki (converted)): 0.2 nM
Ki [10]: 398 nM
Ki (Thromboxane A2 receptor): 50.1 nM
SMILES: CC(C)Cc1cn(-c2nc(C(=O)O)cs2)c2cc(Br)ccc12

IC50 ([1]; read-out: Log IC50 (converted)): 39.8 nM
SMILES: CC(C)Cc1cn(-c2nc(C(=O)O)cs2)c2cc(F)ccc12

IC50 ([1]; read-out: Log IC50 (converted)): > 1000 nM
SMILES: CN(C)Cc1cn(-c2nc(C(=O)O)cs2)c2cc(Cl)ccc12

IC50 ([1]; read-out: Log IC50 (converted)): 158 nM
SMILES: CC(C)Cc1cn(-c2nc(CC(=O)O)cs2)c2cc(Cl)ccc12

IC50 ([1]; read-out: IC50): 6.3 nM
Ki ([2]; read-out: Ki): 0.5 nM
CL (Liver [3]): 12 mL/min/g
CL (Liver [4]): 2.2 mL/min/g
Ki [10]: 316 nM
Ki (Thromboxane A2 receptor): 31.6 nM
SMILES: CC(C)Cc1cn(-c2nc(C(=O)[O-])cs2)c2cc(Cl)ccc12.[Na+]

IC50 ([1]; read-out: Log IC50 (converted)): 158 nM
Ki ([2]; read-out: Log Ki (converted)): 12.6 nM
SMILES: CC(C)Cc1cn(-c2nc(C(=O)O)cs2)c2ccccc12

IC50 ([1]; read-out: Log IC50 (converted)): 12.6 nM
Ki ([2]; read-out: Log Ki (converted)): 0.0631 nM
Ki [10]: 501 nM
SMILES: CC(C)Cc1cn(-c2nc(C(=O)O)cs2)c2cc(C(F)(F)F)ccc12

IC50 ([1]; read-out: Log IC50 (converted)): 10 nM
SMILES: Cc1ccc2c(CC(C)C)cn(-c3nc(C(=O)O)cs3)c2c1

IC50 ([1]; read-out: Log IC50 (converted)): 39.8 nM
SMILES: CC(C)c1cn(-c2nc(C(=O)O)cs2)c2cc(Cl)ccc12

IC50 ([1]; read-out: Log IC50 (converted)): 6.31 nM
SMILES: CC(C)Cc1cn(Cc2nc(C(=O)O)cs2)c2cc(Cl)ccc12

IC50 ([1]; read-out: Log IC50 (converted)): 126 nM
SMILES: CCc1cn(-c2nc(C(=O)O)cs2)c2cc(Cl)ccc12

IC50 ([1]; read-out: Log IC50 (converted)): 100 nM
SMILES: CC(C)C(=O)c1cn(-c2nc(C(=O)O)cs2)c2cc(Cl)ccc12
